Here are results for 24 compounds from ChEMBL document CHEMBL4725407, “New cannabinoid receptor antagonists as pharmacological tool” (Bioorg Med Chem, 2020).

Data set [1] concerns the target T1, Cannabinoid receptor 1 (Homo sapiens, UniProt P21554). In words: Displacement of [3H]CP55940 from human CB1R transfected in HEK293EBNA cell membranes incubated for 90 mins by Microbeta TriLux based luminescence analysis. Also on record: species or system HEK293-EBNA.
The target of data set [2] is Cannabinoid receptor 2 (Homo sapiens, UniProt P34972). The experiment in a line: Displacement of [3H]CP55940 from human CB2R transfected in HEK293EBNA cell membrane incubated for 90 mins by Microbeta TriLux based luminescence analysis. It counts as cell membranes, HEK293-EBNA.
Chain of Cannabinoid receptor 2 (P34972 whole entry): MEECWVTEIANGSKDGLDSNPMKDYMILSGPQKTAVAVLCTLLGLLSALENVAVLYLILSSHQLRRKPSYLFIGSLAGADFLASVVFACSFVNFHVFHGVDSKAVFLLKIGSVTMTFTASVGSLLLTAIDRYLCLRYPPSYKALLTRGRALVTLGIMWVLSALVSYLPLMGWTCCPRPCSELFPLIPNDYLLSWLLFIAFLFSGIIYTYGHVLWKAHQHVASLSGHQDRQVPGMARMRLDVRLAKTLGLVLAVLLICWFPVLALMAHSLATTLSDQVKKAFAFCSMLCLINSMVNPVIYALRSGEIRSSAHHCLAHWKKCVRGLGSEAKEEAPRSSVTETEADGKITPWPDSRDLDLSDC
Data set [3] has as its system HEK293-EBNA. In words: Selectivity index, ratio of Ki for human CB1R transfected in HEK293EBNA cell membrane to ratio of Ki for human CB2R transfected in HEK293EBNA cell membrane incubated for 90 mins by Microbeta TriLux based luminescence analysis. Summed up:
(§1)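 Membranes of HEK293EBNA cells expressing human CB1 (~0.415 mg/mL protein) or CB2 (~0.18 mg/mL) incubated 90 min at 30 °C with [³H]-CP55940 (0.54 nM CB1; 0.33 nM CB2) and competitor, in Tris buffer pH 7.4 with EDTA, MgCl₂, BSA. Filtered, washed, bound radioactivity counted; IC50 by curve fitting, Ki by Cheng–Prusoff; selectivity = Ki CB1/Ki CB2.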

In data set [4] the target is T1, Cannabinoid receptor 1. The experiment in a line: Displacement of [3H]CP55940 from human CB1R transfected in HEK293EBNA cell membrane incubated for 90 mins by Microbeta TriLux based luminescence analysis relative to control. It counts as cell membranes. The note with it: HEK293-EBNA. The method in brief: as §1
(In general: Displacement assays read how much labelled ligand stays bound in the presence of the test substance.)

Data set [5] is filed under the species Mus musculus. In words: Antagonist activity at cannabinoid receptor in ICR mouse vas deferens assessed as reduction of WIN55212-2-induced inhibition of electrically evoked contraction at 1 uM incubated for 10 mins prior to WIN55212-2 addition. It counts as tissue-based.
For data set [6], the target named is Cannabinoid receptor 2 (Mus musculus) (UniProt P47936). The experiment in a line: Agonist activity at CB2 receptor in mouse MC3T3-E1 cells assessed as induction of bone activity by measuring increase in collagen I gene expression at 0.01 to 1 uM incubated for 72 hrs by real time PCR analysis. It counts as cell-based. The note with it: filed as agonist, dose microM 0.01-1, time 72.0 hrs. Summed up: (§2)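 MC3T3-E1 cells in DMEM/10% FBS for 24 h; attached cells moved to osteogenic medium (50 μg/mL ascorbic acid, 10⁻⁹ M dexamethasone, 10 mM β-glycerophosphate) with agent (HU308 10⁻⁶–10⁻⁸ M; antagonists 10⁻⁶ M) or vehicle, 72 h at 37 °C, 5% CO₂. Collagen type I mRNA from total RNA by RT-qPCR, ΔΔCT relative quantification; three experiments in triplicate.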
Chain of Cannabinoid receptor 2 (Mus musculus) (P47936 whole entry): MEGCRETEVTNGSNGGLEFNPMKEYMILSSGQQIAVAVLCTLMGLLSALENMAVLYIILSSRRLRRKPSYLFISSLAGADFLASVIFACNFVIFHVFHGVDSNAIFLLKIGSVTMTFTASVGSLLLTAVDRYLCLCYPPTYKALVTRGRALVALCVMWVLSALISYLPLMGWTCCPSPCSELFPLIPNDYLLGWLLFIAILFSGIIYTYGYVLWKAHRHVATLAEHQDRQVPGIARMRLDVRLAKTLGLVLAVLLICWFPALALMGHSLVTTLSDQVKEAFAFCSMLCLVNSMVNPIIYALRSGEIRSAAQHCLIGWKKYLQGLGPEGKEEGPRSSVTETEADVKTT
Background: In qPCR the cycle at which signal appears reflects the starting amount.

Data set [7] concerns MC3T3-E1. The experiment in a line: Cytotoxicity against mouse MC3T3-E1 cell assessed as reduction in cell viability at 1 uM incubated for 48 hrs by MTT assay. The class given is cell-based. The note with it: mc3t3-e1, 48 h. Summed up: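 MC3T3-E1 cells in 96-well plates, 24 h in DMEM/10% FBS, then 48 h with compound at 10⁻⁶ M or vehicle; viability by MTT reduction; three experiments in sextuplicate.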

For data set [8], the target named is Cannabinoid receptor 2 (Mus musculus) (UniProt P47936). The experiment in a line: Agonist activity at CB2 receptor in mouse MC3T3-E1 cells assessed as induction of bone activity by measuring increase in collagen I gene expression at 1 uM incubated for 72 hrs by real time PCR analysis. The class given is cell-based. Summed up: as §2
Data set [9] shares this target. The experiment in a line: Antagonist activity at CB2 receptor in mouse MC3T3-E1 cells assessed as inhibition of HU308-induced collagen I gene expression at 1 uM pretreated with compound and HU308 for 24 hrs followed by further incubation with HU308 for 48 hrs by real time PCR analysis. The class given is cell-based. The note with it: filed as antagonist, time 72.0 hrs. Summed up: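 MC3T3-E1 cells seeded 24 h in DMEM/10% FBS, then pre-treated 24 h in osteogenic medium (ascorbic acid, dexamethasone, β-glycerophosphate) with 10⁻⁶ M antagonist plus HU308 10⁻⁸ M; medium then replaced by osteogenic medium with HU308 10⁻⁸ M alone (controls vehicle) for 48 h more. Collagen I mRNA by RT-qPCR, ΔΔCT; three experiments in triplicate.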

The term Ki denotes a measure of affinity in units of concentration, obtained from inhibition or displacement. A higher Ki goes with weaker binding. For orientation: inhibition means the share of the control response that was lost under treatment.

Calls of active or inactive are those of the source. The calls are words filed in the database; no cut-off is given here.

T1 sequence (P21554 whole entry): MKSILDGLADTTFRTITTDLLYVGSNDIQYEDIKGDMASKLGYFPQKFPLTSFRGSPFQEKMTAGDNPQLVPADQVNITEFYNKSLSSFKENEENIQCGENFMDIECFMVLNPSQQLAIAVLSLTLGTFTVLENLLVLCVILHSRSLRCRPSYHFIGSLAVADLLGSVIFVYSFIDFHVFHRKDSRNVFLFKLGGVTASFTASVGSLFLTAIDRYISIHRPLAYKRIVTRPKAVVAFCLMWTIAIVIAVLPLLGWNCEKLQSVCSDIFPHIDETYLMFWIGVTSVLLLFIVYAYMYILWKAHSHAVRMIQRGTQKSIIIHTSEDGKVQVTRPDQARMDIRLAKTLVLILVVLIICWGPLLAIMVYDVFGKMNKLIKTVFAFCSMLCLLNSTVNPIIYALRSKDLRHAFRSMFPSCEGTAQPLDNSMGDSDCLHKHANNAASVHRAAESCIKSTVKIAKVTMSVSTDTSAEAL

Take `Cn1nc(OCCc2ccccc2)c2cc([N+](=O)[O-])ccc21`: the Ki in data set [1] was > 40 µM; in [2], 1.2 µM. In addition, in [3], the Ratio Ki is > 33.3. In data set [4], the inhibition amounted to 25%. Moreover, the inhibition result in data set [5] was “inactive”.
`c1ccc2cc(COc3nn(CCC4CCCCC4)c4ccccc34)ccc2c1`: the Ki was 0.15 µM in data set [1] and > 40 µM in data set [2]. The Ratio Ki in data set [3] is < 0.004. Also, the inhibition result in [5] is “inactive”.
For the compound `O=[N+]([O-])c1ccc2[nH]nc(OCc3ccc4ccccc4c3)c2c1`, the Ki worked out at 13.6 µM in data set [1] and 5 µM in data set [2]. Besides, the Ratio Ki in data set [3] stood at 2.7. For the same compound, in data set [5], the inhibition entry was “inactive”.
As to `c1ccc2cc(COc3n[nH]c4ccccc34)ccc2c1`, the Ki is 21.7 µM in [1] and 7 µM in [2]. For the same compound, the Ratio Ki in data set [3] was found to be 3.1. In addition, in data set [5], the inhibition result is “inactive”.
For `c1ccc2c(c1)c(OCC1CCCCC1)nn2CC1CCCCC1`, in data set [3], the Ratio Ki was 0.2. In data set [5], the inhibition result was “inactive”.
Take `CCCCCCC(C)(C)c1cc(OC)c([C@H]2C=C(CO)[C@H]3C[C@@H]2C3(C)C)c(OC)c1`: the outcome in data set [6] was Active.
As for `Nc1ccc2c(c1)c(OCc1ccccc1)nn2Cc1ccccc1`, the Ratio Ki in data set [3] was determined as 2.5. Moreover, in data set [5] (filed as antagonist), the inhibition result is “Active”.
On to `Cc1c(C(=O)NN2CCCCC2)nn(-c2ccc(Cl)cc2Cl)c1-c1ccc(I)cc1`, for which the inhibition entry in [5] (filed as antagonist) is “Active”.
As to `Cn1nc(OCc2ccc3ccccc3c2)c2cc([N+](=O)[O-])ccc21`, the values for the Ki in data set [1] and in data set [2] were > 40 µM and 3.5 µM, respectively. Also, the Ratio Ki in [3] was > 11.4. In data set [5] (filed as antagonist), the inhibition result is “Active”.
As for `O=[N+]([O-])c1ccc2c(c1)c(OCc1ccc3ccccc3c1)nn2Cc1ccccc1`, the Ratio Ki in [3] was > 25. Besides, the inhibition entry in data set [5] was “inactive”.
Take `O=[N+]([O-])c1ccc2c(c1)c(OCC1CCCCC1)nn2Cc1ccccc1`: the Ratio Ki in data set [3] was > 444. Further, in data set [7], the Activity result is “Non-Toxic”. Besides, in data set [8], the result was inactive. For the same compound, the inhibition entry in [9] and in data set [5] (filed as antagonist) was “Active” throughout.
As to `CCCn1nc(OCc2ccc3ccccc3c2)c2cc(N)ccc21`, the figures for the Ki in [1] and in data set [2] were 1.6 µM and 2.9 µM, respectively. For the same compound, the Ratio Ki in [3] was 0.6. Moreover, in [5], the inhibition entry is “inactive”.
Consider `O=[N+]([O-])c1ccc2c(c1)c(OCc1ccccc1)nn2Cc1ccccc1`, for which the Ratio Ki in [3] came to 3. Also, the inhibition entry in data set [5] is “inactive”.
`CCCn1nc(OCc2ccc3ccccc3c2)c2cc([N+](=O)[O-])ccc21`: the Ki in [1] was found to be 0.356 µM; in [2], 0.47 µM. Moreover, the Ratio Ki in data set [3] came out at 0.8. Moreover, the Activity result in [7] was “Non-Toxic”. Moreover, the outcome in data set [8] was inactive. The inhibition entry in data set [9] and in data set [5] (filed as antagonist) was “Active” each time.
In the case of `Cn1nc(OCc2cccc3ccccc23)c2cc([N+](=O)[O-])ccc21`, the Ki in [1] was ≥ 40 µM; in data set [2] it was 0.25 µM. Besides, in [3], the Ratio Ki was > 160. The inhibition entry in data set [5] (filed as antagonist) is “Active”.
On to `c1ccc(COc2nn(Cc3ccccc3)c3ccccc23)cc1`, for which the Ratio Ki in data set [3] worked out at 0.7. Moreover, the inhibition entry in data set [5] is “inactive”.
Regarding `Cn1nc(OCc2ccc3ccccc3c2)c2ccccc21`, the Ki was 4 µM in [1] and 10.1 µM in [2]. In addition, in data set [3], the Ratio Ki was found to be 0.4. For the same compound, in data set [5] (filed as antagonist), the inhibition result was “Active”.
As to `CCCCCn1nc(OCc2ccc(OC)cc2)c2cc([N+](=O)[O-])ccc21`, the Ratio Ki in data set [3] is 1.6. Further, in [5] (filed as antagonist), the inhibition result is “Active”.
In the case of `COc1ccc(COc2n[nH]c3ccccc23)cc1`, the Ki is 21 µM in data set [1] and 4.5 µM in data set [2]. The Ratio Ki in data set [3] was 4.7. In addition, in data set [5], the inhibition entry is “inactive”.
Consider `c1ccc2c(COc3n[nH]c4ccccc34)cccc2c1`, for which the Ki was 1.6 µM in [1] and 0.44 µM in data set [2]. Further, the Ratio Ki in data set [3] worked out at 3.6. In [5], the inhibition entry is “inactive”.
As for `CCCCCOc1nn(CCCCC)c2ccc([N+](=O)[O-])cc12`, in data set [3], the Ratio Ki was found to be 1.9. Besides, the inhibition entry in data set [5] was “inactive”.
As to `CCCCCn1nc(OCc2ccc3ccccc3c2)c2cc([N+](=O)[O-])ccc21`, in data set [3], the Ratio Ki turned out to be 1.2. In addition, in [5], the inhibition entry is “inactive”.
As for `O=[N+]([O-])c1ccc2[nH]nc(OCc3cccc4ccccc34)c2c1`, the Ki in data set [1] is > 40 µM; in [2] it was 0.9 µM. The Ratio Ki in data set [3] was > 44.4. This compound also registered an inhibition in data set [4] of 38%. In data set [5] (filed as antagonist), the inhibition entry is “Active”.
Take `COc1ccc(COc2n[nH]c3ccc([N+](=O)[O-])cc23)cc1`: the Ki is > 40 µM in data set [1] and 1.8 µM in data set [2]. Besides, the Ratio Ki in data set [3] is > 22.2. Further, in data set [5], the inhibition result was “inactive”.
